Results: PubChem BioAssay AID1027 (Sanford-Burnham Center for Chemical Genomics, 2008)
The whole screen tested about 200,000 compounds, of which fewer than 10 were called active.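 The calls were made as follows: active = luciferase activation factor, scaled between plate controls, of at least 2 with compound at 10 µM; inactive = the rest.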 Only a sample is shown.

These molecules were tested against Luciferin 4-monooxygenase (Photinus pyralis) (UniProt P08659) (assay: FLuc activators, initial screening, artefact control for FLuc-dependent activation tests, biochemical, ATPlite luminescence (AID 1027)). Conditions: ATPlite luciferase biochemical, 10 min, at 10 µM, stronger effect = higher value, 0 = ATP-free wells, 1 = DMSO control.
Procedure, shortened: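 assay system = Luciferase/luciferin detection reagent, cell-free biochemical luciferase assay | also added = ATP substrate | times = 10 min post-reagent at room temperature | measured by = luminescence from luciferase reaction | measure = luciferase activation, seen as luminescence increase over controls | benchmarks = low control with PBS replacing ATP, high control enzyme plus ATP without compound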

Luciferin 4-monooxygenase (Photinus pyralis), sequence (P08659 whole entry, looked up): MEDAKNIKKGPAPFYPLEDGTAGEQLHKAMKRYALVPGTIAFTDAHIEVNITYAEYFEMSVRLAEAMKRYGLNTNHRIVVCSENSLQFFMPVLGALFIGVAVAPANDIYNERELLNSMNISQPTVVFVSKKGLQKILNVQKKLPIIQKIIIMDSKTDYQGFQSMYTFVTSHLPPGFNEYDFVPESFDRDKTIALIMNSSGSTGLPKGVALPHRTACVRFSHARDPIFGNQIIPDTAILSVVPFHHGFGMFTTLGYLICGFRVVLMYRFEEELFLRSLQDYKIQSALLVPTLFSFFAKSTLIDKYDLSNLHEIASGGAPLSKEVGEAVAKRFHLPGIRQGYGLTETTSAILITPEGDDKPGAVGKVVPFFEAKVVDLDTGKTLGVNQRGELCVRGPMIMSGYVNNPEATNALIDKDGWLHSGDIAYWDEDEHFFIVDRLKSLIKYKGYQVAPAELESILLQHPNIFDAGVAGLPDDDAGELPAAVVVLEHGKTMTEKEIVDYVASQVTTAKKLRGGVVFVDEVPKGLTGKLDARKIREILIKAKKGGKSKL

Structure (SMILES) | activation factor
COC(=O)c1c(NC(C)=O)sc(C(=O)Nc2ccccc2OC)c1C | 1 (inactive)
COc1cc(/C=N\NC(=O)c2nonc2N)c(OC)cc1Br | 1 (inactive)
CCOC(=O)C1CCN(C(=O)/C=C/c2cc(OC)c(OC)c(OC)c2)CC1 | 1 (inactive)
COc1ccc(S(=O)(=O)NC(C)C)cc1C(=O)NC1CCCCC1 | 1.1 (inactive)
COc1ccccc1C1SCCN1C(=O)c1ccc([N+](=O)[O-])cc1 (configuration not stated) | 1 (inactive)
CSc1nc(-c2ccccc2)nc(C(Cl)Cl)n1 | 1.1 (inactive)
Cc1nc(-c2ccccc2)sc1C(=O)/C=C/N(C)C | 0.9 (inactive)
COc1ccc(/C=C/C2=CC(C)(C)NC(=S)N2)c(OC)c1 | 1 (inactive)
COc1cc(OC)nc(N/N=C(\c2ccccc2)c2ccncc2)n1 | 1 (inactive)
CCn1ccnc1CN(C)Cc1nc(-c2ccc3c(c2)OCO3)no1 | 1 (inactive)
CCOC(=O)Cc1csc(SCC(=O)NC(C)C23CC4CC(CC(C4)C2)C3)n1 (configuration not stated) | 1 (inactive)
COc1ccc(C(=O)NC(=S)Nc2ccccc2N2CCN(S(C)(=O)=O)CC2)cc1OC | 1.1 (inactive)
N#C/C(=C(/O)COC(=O)COc1ccc(Cl)cc1)c1nc2ccccc2[nH]1 | 1 (inactive)
O=C(Nc1ccc([N+](=O)[O-])cc1)C1CC12CCC2 (configuration not stated) | 1 (inactive)
COC(=O)c1c(C)oc2ccc(N(C(=O)Oc3ccccc3)S(=O)(=O)c3ccccc3)cc12 | 1.1 (inactive)
Cc1ccc(Cl)cc1NC(=S)N(CCN(C)C)Cc1cccs1 | 1.1 (inactive)
Cc1cc(/C=N/NC(N)=O)c(C)n1C1CCCCC1 | 1 (inactive)
COC(=O)C(C)N=Cc1ccccc1 (configuration not stated) | 1.1 (inactive)
CN(c1ccccc1)S(=O)(=O)c1ccc(Cl)c(C(=O)NCCc2c[nH]c3ccccc23)c1 | 1 (inactive)
COc1cccc(OC)c1C(=O)NC(=S)NCc1ccco1 | 1 (inactive)
CCn1c(/C=C/Nc2ccccc2)[n+](CC)c2ccc(C(=O)OCC(F)(F)F)cc21 | 1 (inactive)
CCOc1ccc(NC(=S)N2CCC(N(C)CC3CCCO3)CC2)cc1 (configuration not stated) | 1 (inactive)
Cc1nc(CN2CCN(C(=O)CCc3nnc(Cc4c[nH]c5ccccc45)o3)CC2)cs1 | 1 (inactive)
O=C(NCc1ccc(F)cc1)C(c1ccccc1)N(C(=O)c1csnn1)C1CC1 (configuration not stated) | 1.1 (inactive)
Cc1ccc(CC2S/C(=C(/C#N)C(=O)N3CCOCC3)N(c3ccccc3)C2=O)cc1 (configuration not stated) | 1.1 (inactive)
C/C=N/NC(=O)CCCC(=O)N/N=C/C | 1 (inactive)
C/C(=N/NS(=O)(=O)c1ccccc1)c1ccc(NC(=O)C(F)(F)F)cc1 | 1 (inactive)
